# Measurements from ChEMBL document CHEMBL1156448, “Identification of an efficacy switch region in the ghrelin receptor responsible for interchange between agonism and inverse agonism” (J Biol Chem, 2007).
# Columns and labels:
# [1] = target: T1, Growth hormone secretagogue receptor type 1 (Homo sapiens, UniProt Q92847, D99K); test: Agonist activity at human ghrelin receptor Asp2:20Lys(Asp99) mutant expressed in african green monkey COS7 cells assessed as inhibition of inositol phosphate accumulation; format: functional, cell-based, COS-7
# T1 sequence (Q92847 whole entry D99K): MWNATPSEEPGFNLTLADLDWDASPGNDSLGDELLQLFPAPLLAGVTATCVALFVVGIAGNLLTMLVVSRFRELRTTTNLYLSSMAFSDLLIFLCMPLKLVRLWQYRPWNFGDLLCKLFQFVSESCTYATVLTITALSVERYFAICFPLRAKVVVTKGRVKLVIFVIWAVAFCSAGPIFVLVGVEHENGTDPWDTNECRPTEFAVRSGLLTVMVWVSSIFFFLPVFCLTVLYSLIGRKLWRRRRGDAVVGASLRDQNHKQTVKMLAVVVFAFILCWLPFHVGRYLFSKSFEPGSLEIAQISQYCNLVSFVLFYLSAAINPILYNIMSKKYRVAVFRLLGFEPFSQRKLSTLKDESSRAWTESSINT
# How it was run: (§1)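 COS-7 cells transiently transfected (calcium phosphate with chloroquine; receptor cDNA 20 μg/75 cm2, the amount giving maximal basal signaling), labelled one day later for 24 h with 5 μCi myo-[3H]inositol. Preincubated in HEPES buffer pH 7.4 with 10 mm LiCl, 30 min at 37 °C, then exposed to various peptide concentrations, 45 min at 37 °C. Inositol phosphates recovered on anion-exchange resin; duplicates; EC50 by nonlinear regression.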
# [2] = target: T2, Growth hormone secretagogue receptor type 1 (Homo sapiens, UniProt Q92847); test: Agonist activity at human ghrelin receptor Asp2:20Asn(Asp99) mutant expressed in african green monkey COS7 cells assessed as inhibition of inositol phosphate accumulation; format: functional, cell-based; conditions: cos-7; how it was run: as §1
# Target sequence in this assay (Q92847 whole entry, looked up): as the sequence (Q92847 whole entry D99K) above, with K99D counted along it
# [3] = target: T2, Growth hormone secretagogue receptor type 1; test: Inverse agonist activity at human wild type ghrelin receptor expressed in african green monkey COS7 cells assessed as inhibition of constitutively stimulated inositol phosphate accumulation; format: functional, cell-based, COS-7; how it was run: as §1
# Target sequence in this assay (Q92847 whole entry): as the sequence (Q92847 whole entry D99K) above, with K99D counted along it
# [4] = target: T2, Growth hormone secretagogue receptor type 1; test: Displacement of [35S]MK677 from human ghrelin receptor expressed in african green monkey COS7 cells; format: cell-based, COS-7
# Target sequence in this assay (Q92847 whole entry): as the sequence (Q92847 whole entry D99K) above, with K99D counted along it
# [5] = target: T2, Growth hormone secretagogue receptor type 1; test: Inverse agonist activity at human ghrelin receptor expressed in african green monkey COS7 cells assessed as constitutively stimulated inositol phosphate accumulation; format: functional, cell-based, COS-7
# Target sequence in this assay (Q92847 whole entry): as the sequence (Q92847 whole entry D99K) above, with K99D counted along it
# [6] = target: T3, Growth hormone secretagogue receptor type 1 (Homo sapiens, UniProt Q92847, Q120A); test: Inverse agonist activity at human ghrelin receptor Gln3:05Ala(Gln120) mutant expressed in african green monkey COS7 cells assessed as inhibition of constitutively stimulated inositol phosphate accumulation; format: functional, cell-based, COS-7; how it was run: as §1
# T3 sequence (Q92847 whole entry Q120A): as the sequence (Q92847 whole entry D99K) above, with K99D, Q120A counted along it
# [7] = target: T4, Growth hormone secretagogue receptor type 1 (Homo sapiens, UniProt Q92847, S123A); test: Inverse agonist activity at human ghrelin receptor Ser3:08Ala(Ser123) mutant expressed in african green monkey COS7 cells assessed as inhibition of constitutively stimulated inositol phosphate accumulation; format: functional, cell-based, COS-7; how it was run: as §1
# T4 sequence (Q92847 whole entry S123A): as the sequence (Q92847 whole entry D99K) above, with K99D, S123A counted along it
# [8] = target: T5, Growth hormone secretagogue receptor type 1 (Homo sapiens, UniProt Q92847, E124Q); test: Inverse agonist activity at human ghrelin receptor Glu3:09Gln(Glu124) mutant expressed in african green monkey COS7 cells assessed as inhibition of constitutively stimulated inositol phosphate accumulation; format: functional, cell-based, COS-7; how it was run: as §1
# T5 sequence (Q92847 whole entry E124Q): as the sequence (Q92847 whole entry D99K) above, with K99D, E124Q counted along it
# [9] = target: T6, Growth hormone secretagogue receptor type 1 (Homo sapiens, UniProt Q92847, S174A); test: Inverse agonist activity at human ghrelin receptor Ser4:16Ala(Ser174) mutant expressed in african green monkey COS7 cells assessed as inhibition of constitutively stimulated inositol phosphate accumulation; format: functional, cell-based, COS-7; how it was run: as §1
# T6 sequence (Q92847 whole entry S174A): as the sequence (Q92847 whole entry D99K) above, with K99D, S174A counted along it
# [10] = target: T7, Growth hormone secretagogue receptor type 1 (Homo sapiens, UniProt Q92847, M213A); test: Inverse agonist activity at human ghrelin receptor Met5:05Ala(Met213) mutant expressed in african green monkey COS7 cells assessed as inhibition of constitutively stimulated inositol phosphate accumulation; format: functional, cell-based, COS-7; how it was run: as §1
# T7 sequence (Q92847 whole entry M213A): as the sequence (Q92847 whole entry D99K) above, with K99D, M213A counted along it
# [11] = target: T8, Growth hormone secretagogue receptor type 1 (Homo sapiens, UniProt Q92847, V216A); test: Inverse agonist activity at human ghrelin receptor Val5:08Ala(Val216) mutant expressed in african green monkey COS7 cells assessed as inhibition of constitutively stimulated inositol phosphate accumulation; format: functional, cell-based, COS-7; how it was run: as §1
# T8 sequence (Q92847 whole entry V216A): as the sequence (Q92847 whole entry D99K) above, with K99D, V216A counted along it
# [12] = target: T9, Growth hormone secretagogue receptor type 1 (Homo sapiens, UniProt Q92847, S217A); test: Inverse agonist activity at human ghrelin receptor Ser5:09Ala(Ser217) mutant expressed in african green monkey COS7 cells assessed as inhibition of constitutively stimulated inositol phosphate accumulation; format: functional, cell-based, COS-7; how it was run: as §1
# T9 sequence (Q92847 whole entry S217A): as the sequence (Q92847 whole entry D99K) above, with K99D, S217A counted along it
# [13] = target: T10, Growth hormone secretagogue receptor type 1 (Homo sapiens, UniProt Q92847, F220A); test: Inverse agonist activity at human ghrelin receptor Phe5:12Ala(Phe220) mutant expressed in african green monkey COS7 cells assessed as inhibition of constitutively stimulated inositol phosphate accumulation; format: functional, cell-based, COS-7; how it was run: as §1
# T10 sequence (Q92847 whole entry F220A): as the sequence (Q92847 whole entry D99K) above, with K99D, F220A counted along it
# [14] = target: T11, Growth hormone secretagogue receptor type 1 (Homo sapiens, UniProt Q92847, R283Q); test: Inverse agonist activity at human ghrelin receptor Arg6:20Gln(Arg283) mutant expressed in african green monkey COS7 cells assessed as inhibition of constitutively stimulated inositol phosphate accumulation; format: functional, cell-based, COS-7; how it was run: as §1
# T11 sequence (Q92847 whole entry R283Q): as the sequence (Q92847 whole entry D99K) above, with K99D, R283Q counted along it
# [15] = target: T12, Growth hormone secretagogue receptor type 1 (Homo sapiens, UniProt Q92847, N305A); test: Inverse agonist activity at human ghrelin receptor Asn7:02Ala(Asn305) mutant expressed in african green monkey COS7 cells assessed as inhibition of constitutively stimulated inositol phosphate accumulation; format: functional, cell-based, COS-7; how it was run: as §1
# T12 sequence (Q92847 whole entry N305A): as the sequence (Q92847 whole entry D99K) above, with K99D, N305A counted along it
# [16] = target: T2, Growth hormone secretagogue receptor type 1; test: Inverse agonist activity at human ghrelin receptor Phe7:06Leu(Phe306) mutant expressed in african green monkey COS7 cells assessed as inhibition of constitutively stimulated inositol phosphate accumulation; format: functional, cell-based; conditions: cos-7; how it was run: as §1
# Target sequence in this assay (Q92847 whole entry, looked up): as the sequence (Q92847 whole entry D99K) above, with K99D counted along it
# [17] = target: T13, Growth hormone secretagogue receptor type 1 (Homo sapiens, UniProt Q92847, F312A); test: Inverse agonist activity at human ghrelin receptor Phe7:09Ala(Phe312) mutant expressed in african green monkey COS7 cells assessed as inhibition of constitutively stimulated inositol phosphate accumulation; format: functional, cell-based, COS-7; how it was run: as §1
# T13 sequence (Q92847 whole entry F312A): as the sequence (Q92847 whole entry D99K) above, with K99D, F312A counted along it
# [18] = target: T14, Growth hormone secretagogue receptor type 1 (Homo sapiens, UniProt Q92847, F119S); test: Agonist activity at human ghrelin receptor Phe3:04Ser(phe119) mutant expressed in african green monkey COS7 cells assessed as stimulation of constitutively stimulated inositol phosphate accumulation
# T14 sequence (Q92847 whole entry F119S): as the sequence (Q92847 whole entry D99K) above, with K99D, F119S counted along it
# [19] = target: T15, Growth hormone secretagogue receptor type 1 (Homo sapiens, UniProt Q92847, I178A); test: Agonist activity at human ghrelin receptor Ile4:20Ala(Ile178) mutant expressed in african green monkey COS7 cells assessed as stimulation of constitutively stimulated inositol phosphate accumulation
# T15 sequence (Q92847 whole entry I178A): as the sequence (Q92847 whole entry D99K) above, with K99D, I178A counted along it
# [20] = target: T2, Growth hormone secretagogue receptor type 1; test: Agonist activity at human wild type ghrelin receptor expressed in african green monkey COS7 cells assessed as stimulation of constitutively stimulated inositol phosphate accumulation; format: functional, cell-based, COS-7
# How it was run: (§2)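 COS-7 cells transiently transfected (calcium phosphate with chloroquine, cDNA amount giving maximal basal signaling, 20 μg/75 cm2). After 1 day, labeled 24 h with 5 μCi myo-[3H]inositol. Washed in HEPES buffer pH 7.4, preincubated 30 min at 37 °C with 10 mM LiCl, then exposed to peptide concentrations for 45 min at 37 °C. Formic acid extraction, anion-exchange purification. Duplicate determinations. EC50 by nonlinear regression.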
# Target sequence in this assay (Q92847 whole entry): as the sequence (Q92847 whole entry D99K) above, with K99D counted along it
# [21] = target: T2, Growth hormone secretagogue receptor type 1; test: Agonist activity at human ghrelin receptor Asp2:20Asn(Asp99) mutant expressed in african green monkey COS7 cells assessed as stimulation of constitutively stimulated inositol phosphate accumulation; format: functional, cell-based; conditions: cos-7; how it was run: as §2
# Target sequence in this assay (Q92847 whole entry, looked up): as the sequence (Q92847 whole entry D99K) above, with K99D counted along it
# [22] = target: T1, Growth hormone secretagogue receptor type 1; test: Agonist activity at human ghrelin receptor Asp2:20Lys(Asp99) mutant expressed in african green monkey COS7 cells assessed as stimulation of constitutively stimulated inositol phosphate accumulation; format: functional, cell-based, COS-7; how it was run: as §2
# [23] = target: T14, Growth hormone secretagogue receptor type 1; test: Agonist activity at human ghrelin receptor Phe3:04Ser(phe119) mutant expressed in african green monkey COS7 cells assessed as stimulation of constitutively stimulated inositol phosphate accumulation; format: functional, cell-based, COS-7; how it was run: as §2
# [24] = target: T3, Growth hormone secretagogue receptor type 1; test: Agonist activity at human ghrelin receptor Gln3:05Ala(Gln120) mutant expressed in african green monkey COS7 cells assessed as stimulation of constitutively stimulated inositol phosphate accumulation; format: functional, cell-based, COS-7; how it was run: as §2
# [25] = target: T5, Growth hormone secretagogue receptor type 1; test: Agonist activity at human ghrelin receptor Glu3:09Gln(Glu124) mutant expressed in african green monkey COS7 cells assessed as stimulation of constitutively stimulated inositol phosphate accumulation; format: functional, cell-based, COS-7; how it was run: as §2
# [26] = target: T6, Growth hormone secretagogue receptor type 1; test: Agonist activity at human ghrelin receptor Ser4:16Ala(Ser174) mutant expressed in african green monkey COS7 cells assessed as stimulation of constitutively stimulated inositol phosphate accumulation; format: functional, cell-based, COS-7; how it was run: as §2
# [27] = target: T15, Growth hormone secretagogue receptor type 1; test: Agonist activity at human ghrelin receptor Ile4:20Ala(Ile178) mutant expressed in african green monkey COS7 cells assessed as stimulation of constitutively stimulated inositol phosphate accumulation; format: functional, cell-based, COS-7; how it was run: as §2
# [28] = target: T7, Growth hormone secretagogue receptor type 1; test: Agonist activity at human ghrelin receptor Met5:05Ala(Met213) mutant expressed in african green monkey COS7 cells assessed as stimulation of constitutively stimulated inositol phosphate accumulation; format: functional, cell-based, COS-7; how it was run: as §2
# [29] = target: T8, Growth hormone secretagogue receptor type 1; test: Agonist activity at human ghrelin receptor Val5:08Ala(Val216) mutant expressed in african green monkey COS7 cells assessed as stimulation of constitutively stimulated inositol phosphate accumulation; format: functional, cell-based, COS-7; how it was run: as §2
# [30] = target: T9, Growth hormone secretagogue receptor type 1; test: Agonist activity at human ghrelin receptor Ser5:09Ala(Ser217) mutant expressed in african green monkey COS7 cells assessed as stimulation of constitutively stimulated inositol phosphate accumulation; format: functional, cell-based, COS-7; how it was run: as §2
# [31] = target: T10, Growth hormone secretagogue receptor type 1; test: Agonist activity at human ghrelin receptor Phe5:12Ala(Phe220) mutant expressed in african green monkey COS7 cells assessed as stimulation of constitutively stimulated inositol phosphate accumulation; format: functional, cell-based, COS-7; how it was run: as §2
# [32] = target: Growth hormone secretagogue receptor type 1 (Homo sapiens, UniProt Q92847, F279A); test: Agonist activity at human ghrelin receptor Phe6:16Ala(Phe279) mutant expressed in african green monkey COS7 cells assessed as stimulation of constitutively stimulated inositol phosphate accumulation; format: functional, cell-based, COS-7; how it was run: as §2
# Chain of Growth hormone secretagogue receptor type 1 (Homo sapiens, UniProt Q92847, F279A) (Q92847 whole entry F279A): as the sequence (Q92847 whole entry D99K) above, with K99D, F279A counted along it
# [33] = target: T11, Growth hormone secretagogue receptor type 1; test: Agonist activity at human ghrelin receptor Arg6:20Gln(Arg283) mutant expressed in african green monkey COS7 cells assessed as stimulation of constitutively stimulated inositol phosphate accumulation; format: functional, cell-based, COS-7; how it was run: as §2
# [34] = target: T12, Growth hormone secretagogue receptor type 1; test: Agonist activity at human ghrelin receptor Asn7:02Ala(Asn305) mutant expressed in african green monkey COS7 cells assessed as stimulation of constitutively stimulated inositol phosphate accumulation; format: functional, cell-based, COS-7; how it was run: as §2
# [35] = target: T2, Growth hormone secretagogue receptor type 1; test: Agonist activity at human ghrelin receptor Phe7:06Leu(Phe306) mutant expressed in african green monkey COS7 cells assessed as stimulation of constitutively stimulated inositol phosphate accumulation; format: functional, cell-based; conditions: cos-7; how it was run: as §2
# Target sequence in this assay (Q92847 whole entry, looked up): as the sequence (Q92847 whole entry D99K) above, with K99D counted along it
# [36] = target: T13, Growth hormone secretagogue receptor type 1; test: Agonist activity at human ghrelin receptor Phe7:09Ala(Phe312) mutant expressed in african green monkey COS7 cells assessed as stimulation of constitutively stimulated inositol phosphate accumulation; format: functional, cell-based, COS-7; how it was run: as §2
# [37] = target: T4, Growth hormone secretagogue receptor type 1; test: Inverse agonist activity at human ghrelin receptor Ser3:08Ala(Ser123) mutant expressed in african green monkey COS7 cells assessed as inhibition of constitutively stimulated inositol phosphate accumulation
compound,measurement,setting,value
CC(C)C[C@H](NC(=O)[C@H](CC(C)C)NC(=O)[C@@H](Cc1c[nH]c2ccccc12)NC(=O)[C@H](Cc1ccccc1)NC(=O)[C@@H](Cc1c[nH]c2ccccc12)NC(=O)[C@@H](N)CCCCN)C(N)=O,IC50,[1],> 1000 nM
same,IC50,[2],> 1000 nM
same,IC50,[3],32 nM
same,IC50,[4],13 nM
same,IC50,[5],36 nM
same,IC50,[6],> 1000 nM
same,IC50,[7],21 nM
same,IC50,[8],> 1000 nM
same,IC50,[9],2.6 nM
same,IC50,[10],29 nM
same,IC50,[11],27 nM
same,IC50,[12],83 nM
same,IC50,[13],19 nM
same,IC50,[14],> 1000 nM
same,IC50,[15],61 nM
same,IC50,[16],> 1000 nM
same,IC50,[17],> 1000 nM
same,EC50,[18],60 nM
same,EC50,[19],43 nM
CC(C)C[C@H](NC(=O)[C@H](CC(C)C)NC(=O)[C@@H](Cc1c[nH]c2ccccc12)NC(=O)[C@H](Cc1ccccc1)NC(=O)[C@@H](Cc1c[nH]c2ccccc12)NC(=O)[C@@H](CCCNC(=N)N)NC(=O)[C@H]1CCCN1C(=O)[C@@H](N)CC(=O)O)C(N)=O,IC50,[4],210 nM
same,IC50,[5],112 nM
CC(C)C[C@H](NC(=O)[C@H](CC(C)C)NC(=O)[C@@H](Cc1c[nH]c2ccccc12)NC(=O)[C@H](Cc1ccccc1)NC(=O)[C@@H](Cc1c[nH]c2ccccc12)NC(=O)[C@H](C)N)C(N)=O,IC50,[20],15 nM
same,IC50,[21],> 1000 nM
same,IC50,[22],> 1000 nM
same,IC50,[23],41 nM
same,IC50,[24],> 1000 nM
same,IC50,[25],> 1000 nM
same,IC50,[26],6.1 nM
same,IC50,[27],160 nM
same,IC50,[28],0.35 nM
same,IC50,[29],> 1000 nM
same,IC50,[30],14 nM
same,IC50,[31],> 1000 nM
same,IC50,[32],> 1000 nM
same,IC50,[33],> 1000 nM
same,IC50,[34],15 nM
same,IC50,[35],81 nM
same,IC50,[36],> 1000 nM
same,IC50,[4],53 nM
same,IC50,[5],15 nM
same,IC50,[37],28 nM
